An excerpt weighted towards active compounds, which were near 2.4% of everything screened.
bCat nuc transl: alters nuclear translocation of beta-catenin in HeLa cells; immunofluorescence imaging; nuclear translocation activity, % at 5 µM; 190,000 compounds, 0.3% hits;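 active means nuclear translocation activity above 50% at 5 µM, with a well cell count of 50 or more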;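 further: per-cell ratio of nuclear to cytoplasmic median beta-catenin stain intensity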
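Technique: fluorescence imaging of beta-catenin antibody stain plus DAPI / Material: human HeLa cell line / Incubation: compound treatment 24 h, 37°C, 5% CO2 / Read-out basis: % activation of per-cell nuclear versus cytoplasmic median beta-catenin signal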
STAT3 act: activators of IL-6 induced STAT3 signaling; 190,000 compounds, 0.91% hits; activation (% of control), % at 5.6 µM; U3A cells, IL-6 STAT3-luciferase reporter, luminescence; 100% = signal with IL-6 EC80 alone;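 active means activation above the screen-wide mean of compound activation plus 3 SD, cut at about 130% in these data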
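Test system: human U3A cells carrying STAT3-luciferase construct; control set: IL-6-only wells as 100% reference; timing: compound pre-incubation 1 h before IL-6, then 6 h stimulation at 37 °C; also added: IL-6 stimulus at 33 ng/mL final; evaluation: % activation versus median of IL-6-stimulated wells; detection: reporter luminescence signal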
STAT1 inh: reduces IFN-gamma driven STAT1 reporter signal | NIH 3T3 STAT1-luciferase reporter, luminescence | inhibition, % at 5.5 µM | 200,000 compounds, 0.35% hits | AID 920;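 active means inhibition above a set limit, the mean inhibition across all tested compounds plus 3 SD, cut at about 34% in these data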
STAT3 inh-1: STAT3 signaling inhibition; U3A cells, IL-6 STAT3-luciferase reporter, luminescence; host cell line lacks STAT1; inhibition, % at 5.5 µM; 190,000 compounds, 0.89% hits;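 active means inhibition above the mean inhibition across all screened compounds plus 3 SD, cut at about 44% in these data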
MT stabilizer: microtubule stabilizers in HeLa cells | 200,000 compounds, 0.83% hits | HeLa tubulin immunostaining HCS, 24 h; share of cells brighter than vehicle mean+2SD | AID 2205 | % tubulin-high responders, % at 10 µM;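 active means plate Z-score above 3 for both tubulin-high and condensed-nucleus cell shares, with cell loss under 80%, at 10 µM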;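 further: anti alpha tubulin signal scored within the nucleus-defined area of each cell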
STAT3 inh-2: confirmation of STAT3 signaling inhibitors. shares compounds with STAT3 inh-1. U3A cells, IL-6 STAT3 luciferase reporter, luminescence; cell line lacks STAT1. inhibition, % at 5.7 µM. 1,200 compounds, 45% hits. AID 1265;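 active means inhibition above the hit cutoff computed for the primary STAT3 screen, cut at about 44% in these data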
NFkB inh STAT3ct: NF-kappaB inhibition in STAT3 inhibitor counter-screen. shares compounds with STAT3 inh-1. HEK293T NF-kB luciferase reporter, TNF-alpha induced. inhibition, % at 5.7 µM. 1,200 compounds, 36% hits. AID 1308;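 active means inhibition above the mean of solvent-only control wells plus 3 SD, cutoff set per campaign, cut at about 13% in these data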
STAT1 inh STAT3c: counter-screen for STAT3 inhibitors: STAT1 inhibition; NIH 3T3 STAT1-luciferase reporter, IFN-gamma induced, luminescence; shares compounds with STAT3 inh-1; inhibition, % at 5.7 µM; 1,200 compounds, 27% hits;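 active means inhibition above the mean plus 3 SD of solvent-only control wells, limit set per screening run, cut at about 16% in these data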
A number is an active result; 0 = inactive; - = not tested or not shown.

SMILES	bCat nuc transl	STAT3 act	STAT1 inh	STAT3 inh-1	MT stabilizer	STAT3 inh-2	NFkB inh STAT3ct	STAT1 inh STAT3c
COc1ccc(C(CC(=O)NCC(OC)OC)NS(=O)(=O)c2ccc(Cl)cc2)cc1 (stereo unspecified)	0	0	0	0	0	-	-	-
Cc1cc2nc(-c3ccc4c(c3)CCC4)ccn2n1	0	0	0	0	0	-	-	-
CCC(=O)N1CCN(c2ccc(NC(=O)c3cc4ccccc4o3)cc2)CC1	0	0	0	0	0	-	-	-
Cc1ccc(S(=O)(=O)C(C#N)c2nc3ccccc3nc2N2CCN(C)CC2)cc1C (stereo unspecified)	0	0	0	50.4	0	0	0	0
Cc1ccc2[nH]c3c(NCc4ccco4)ncnc3c2c1	0	0	0	59.6	0	45.2	0	0
Cc1cnc(NC(=O)C2COc3ccccc3O2)s1 (stereo unspecified)	0	0	0	71.4	0	0	0	0
O=C(Nc1nc(-c2ccccc2)cs1)C1COc2ccccc2O1 (stereo unspecified)	0	0	0	0	0	-	-	-
Cn1c(-c2ccccn2)[n+](C)c2ccccc21	0	0	0	0	0	-	-	-
CC(C)c1cc(NC(=O)CCl)on1	0	0	0	53.1	0	0	0	0
Cn1cc(C(=O)c2ccc(Cl)cc2)cc1-c1nc2ccccc2n1C	0	0	0	46	0	0	0	0
COc1ccc(S(=O)(=O)N2CCC(C(=O)NCc3cccs3)CC2)cc1	0	0	0	0	0	-	-	-
O=C(Nc1ccc(Cl)cn1)c1ccccc1F	0	0	0	0	0	-	-	-
COc1cc(/C=N/Nc2snc(SC)c2C#N)cc(OC)c1OC	0	0	0	59.2	0	0	0	0
CCOc1ccc(-n2c(-c3ccc(Br)cc3)c[n+]3c2CCCCC3)cc1	0	0	0	60.0	0	0	0	23.2
CCCCCCOC1(c2ccccc2)OC(=O)c2ccccc21 (stereo unspecified)	0	0	0	0	0	-	-	-
COc1cc(C(=O)N2CCN(c3ncnc4sc(C)c(C)c34)CC2)cc(OC)c1OC	0	0	37	52	0	45	17	31
O=C(Nc1cccc(Cl)c1)Nc1cccc(C(=O)O)c1	0	-	-	-	-	-	-	-
Cc1ccc(C(=O)n2c(=S)nc3ccccn32)cc1	-	0	0	49.6	0	0	0	0
Cc1cc(C(=O)CSc2nnc(-c3cccc(F)c3)n2N)c(C)n1Cc1ccc2c(c1)OCO2	0	0	0	47.0	0	0	0	0
Cc1ccc(NCCCCO)cc1C	0	0	0	0	0	-	-	-
CN(C)c1ccc(-c2n(C)c3ccccc3[n+]2C)cc1	0	0	0	74.4	0	64.9	0	24.3
CS(=O)(=O)N1CCCC(c2nc(-c3ccc(S(=O)(=O)NCc4ccccc4)cc3)no2)C1 (stereo unspecified)	0	0	0	66	0	72	26	22
Cc1ccc(-c2cn(-c3ccccc3)c3[n+]2CCCS3)cc1	0	0	0	57.4	0	50.2	0	27.6
COc1cc(SC)ccc1C(=O)Nc1nccs1	0	0	0	58.1	0	0	0	0
CC(=O)Nc1ccc(-c2cn3cc(C)ccc3n2)cc1	0	0	0	0	0	-	-	-
SMILES	bCat nuc transl	STAT3 act	STAT1 inh	STAT3 inh-1	MT stabilizer	STAT3 inh-2	NFkB inh STAT3ct	STAT1 inh STAT3c
Cc1nn(C)c(C)c1NC(=O)CSc1nc(C2CC2)nc2c1cnn2-c1ccccc1	0	0	0	50.3	0	0	0	0
COc1ccccc1Nc1nnc(SCC2CCCCO2)s1 (stereo unspecified)	0	0	0	63.9	18.5	0	0	0
O=C(/C=C/c1ccccc1)Nc1ccc(Br)cn1	0	0	0	0	0	-	-	-
CCN(CC)c1ccc2cc(NC(=O)CCC(=O)O)c(=O)oc2c1	-	0	0	70.0	0	64.7	29.2	28.2
Oc1ccc(-c2cn3cc(C(F)(F)F)ccc3n2)cc1	0	0	0	83	0	80	39	18
Cc1cc(CSc2ccccc2)ccc1NC(=O)c1ccc(CN2CCOCC2)cc1	0	0	0	73.2	0	78.8	30.4	17.4
S=C(Nc1ccc(Nc2ccccc2)cc1)Nc1ccccn1	0	0	0	0	0	-	-	-
CC(C)C(C(=O)N1CCN(C(=O)OC(C)(C)C)CC1)n1cc(-c2cn([C@@H](C)C(=O)N3CCN(C(=O)OC(C)(C)C)CC3)nn2)nn1 (stereo partly specified)	0	-	-	-	-	-	-	-
CN=C(c1ccc(C)cc1)n1c(=S)nc(-c2ccc(C)cc2)n(C)c1=S	0	0	0	0	0	-	-	-
O=C1c2ccc(Br)cc2C(=O)N1c1ccc(Cc2ccncc2)cc1	0	0	0	59	0	59	0	0
O=C(/C=C\Nc1ccc2c(c1)OCO2)c1ccc(Cl)s1	0	0	0	62	0	0	0	0
CC(=O)Nc1ccc2c(c1)OCCO2	0	0	0	0	0	-	-	-
Cc1c(C(=O)O)[nH]c2c1C(=O)CC(c1ccccc1)C2 (stereo unspecified)	0	0	0	0	0	-	-	-
Cc1ccc(-n2c(C)nc3c(cnn3-c3ccc(F)cc3)c2=O)cc1	-	0	0	53	0	0	0	0
COc1ccc(/C=C/c2cc(-c3ccc(C)cc3)o[n+]2C)cc1	0	0	0	44.3	0	0	0	19.9
Cc1ccc(C(=O)/C=C2\NCCNC2=O)cc1	0	0	0	0	0	-	-	-
COc1ccc(/C=N/Nc2nc3ccccc3s2)cc1O	0	0	0	59.8	0	0	0	0
Cc1cc(C(=O)Cn2nc(C(=O)O)c3ccccc3c2=O)c(C)n1CCc1ccc(Cl)cc1	0	0	0	0	0	-	-	-
CC(C)c1ccc(/C=C/C(=O)Nc2ccc(CN3CCOCC3)cc2)cc1	0	-	-	-	-	-	-	-
O=C1CC(c2ccc(O)cc2)Oc2cc(O)cc(O)c21 (stereo unspecified)	0	0	0	0	0	-	-	-
Oc1ccc(-c2n[nH]c(=S)n2-c2ccc3c(c2)OCCO3)c(O)c1	0	0	0	47.5	0	43.5	0	0
O=S(=O)(c1ccc2c(c1)OCCO2)N1CCC(c2nc3ccccc3s2)CC1	0	0	0	53	0	44	0	0
COc1ccc(C(=O)/C=C/Nc2cccc(O)c2)cc1	0	0	0	93.1	0	80.4	15.8	0
C=CCN=C1NN=C(c2cc(C)n(CCOC)c2C)CS1	0	0	0	77.6	0	0	0	0
S=C(c1ccc2c(c1)OCO2)N1CCOCC1	0	-	-	-	-	-	-	-
CCc1c(C)nc2ncnn2c1NCCc1ccc(OC)cc1	85.0	0	0	66.5	37.1	65.4	28.1	25.8
O=C(Nc1ccc(N2CCCC2)cc1)c1cccc(F)c1	-	0	0	48.2	43.0	0	0	0
c1ccc(-c2ncc(-c3ccn[nH]3)s2)cc1	0	0	0	46	0	0	0	0
C=CCN(C(=O)CNC(=O)c1cccs1)C(C(=O)NC(C)(C)C)c1ccccc1 (stereo unspecified)	0	0	0	0	0	-	-	-
CN1/C(=C\C(=O)C[n+]2ccc(C(=O)c3ccccc3)cc2)C(C)(C)c2ccccc21	-	0	0	56.1	0	61.4	0	0

Bioassay records as filed in PubChem.
